ROMK mod: modulates human ROMK potassium channel activity; 2% of 130,000 active; P48048; Tet-inducible ROMK, thallium flux fluorescence; actives lie on both sides; B-score at 10 µM; AID 1918;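 active means signal ratio slope over the read window, or its plate-corrected B-score, at least 3 SD from the plate mean, either direction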;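 further: B-score of the F/F0 ratio slope over 7 to 12 s after thallium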
KCC2 mod: modulators of human KCC2 chloride dependent transport; Q9H2X9; KCC2 cells, thallium flux FluoZin-2 fluorescence; B-score of Tl+ flux slope (higher = more flux/activation; lower = inhibition) at 10 µM; 2.2% of 190,000 active;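 active means thallium flux slope and its plate-corrected score both differing from the plate sample mean at a set confidence after two filtering rounds, in either direction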;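 further: slope of fluorescence scaled to starting intensity during 10 to 20 s after thallium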
ABCG2 inh: human ABCG2 inhibition, ABCB1 as counter-screen | IgMXP3 cells, JC-1 efflux, flow cytometry | Q9UNQ0 | 0.1% of 190,000 active | AID 1325 | inhibition, % at 6.6 µM;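 active means inhibition above 80%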;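 further: 0% = DMSO and 100% = nicardipine control wells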
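Test system: IgMXP3 cells (ABCG2) mixed with DDAO far-red-labelled CCRF-Adr cells (ABCB1). Reagent: JC-1 transporter substrate. Compound dosing: single test compound dose, 6.6 µM final. Times: 10 min compound exposure, 25 °C. Detection: flow cytometry of retained JC-1 fluorescence. Read-out basis: efflux inhibition in percent versus controls. Controls: nicardipine and DMSO wells.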
ABCB1 inh: inhibitors of human ABCB1 transporter, ABCG2 counter-screen. CCRF-Adr cells, JC-1 efflux, flow cytometry. inhibition, % at 6.6 µM. 0.067% of 190,000 active. AID 1326; in the data active means inhibition above about 40%;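 further: 0% = vehicle and 100% = reference inhibitor; higher value means more JC-1 retained so stronger ABCB1 efflux block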
PMI act satM6P: activators of human phosphomannose isomerase at near-saturating mannose 6-phosphate. P34949. coupled PMI enzyme assay, resazurin fluorescence, 20 min; stronger effect = higher value; 1 = untreated enzyme, 0 = substrate-free blank. activation factor at 20 µM. 0.34% of 190,000 active. AID 1216;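 active means activation factor of 2 or more at 20 µM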
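Test system – human PMI in coupled enzyme assay · Timing – 20 min incubation at room temperature · Detection – Diaphorase-driven resazurin-to-resorufin fluorescence, excitation 544, emission 590 nm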
PMI act: phosphomannose isomerase (human) activation. P34949. purified human PMI, coupled resazurin fluorescence, 20 min; stronger effect = higher value; 1 = vehicle control, 0 substrate-free wells. activation factor at 20 µM. 0.005% of 190,000 active. AID 1214;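 active means activation factor of 2 or more at 20 µM, relative to plate controls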
* hit, by the source's call; . = not tested or not shown. Shown are actives, neighbours in structure and some others; about 3.3% of the full set was active somewhere.

SMILES | ROMK mod | KCC2 mod | ABCG2 inh | ABCB1 inh | PMI act satM6P | PMI act
CC1(OC(=O)CCc2ccccc2)C(=O)C=C2C=C(c3ccc(C#N)cc3)N(Cc3ccccc3)C=C2C1=O (centres undefined) | . | -0.61 | . | . | . | .
CC(=O)Oc1ccc(C(=O)[C@H]2[C@H]3C(=O)N(c4ccc5ccccc5c4)C(=O)[C@H]3[C@@H]3C=CC=NN32)cc1 | . | 0.27 | -1 | 0 | 2.1* | 1.6
CC(C(=O)Nc1cccnc1)C1Sc2ccccc2NC1=O (centres undefined) | 0.24 | . | 0 | 0 | 0.7 | 0.9
CN(C(=O)CSc1ncnc2scc(-c3ccccc3)c12)C1CCS(=O)(=O)C1 (centres undefined) | 0.31 | 2.7 | 3 | 0 | 1.1 | 1.1
Cc1ccc(CC2(O)CC(C)N(C)CC2C)c(C)c1 (centres undefined) | . | 0.018 | 1 | 0 | 1 | 1
COc1ccc(Nc2nc(-c3c(C)nc4ncccn34)cs2)cc1 | 3.1* | -2.1 | 5 | 1 | . | .
Cc1ccc(C)c(OCCn2c(=O)c3c(ncn3C3CCCC3)n(Cc3ccccc3)c2=O)c1 | 0.64 | 0.64 | 84* | 37 | 0.9 | 0.9
Cc1ccc(C(=O)NNC(=S)NC(=O)c2ccc(Cl)cc2Cl)cc1 | 5.8* | 59* | -1 | 0 | 1.2 | 1.1
COc1ccc(O)c(C(=O)CC(=O)c2ccccc2)c1 | . | 22* | 4 | 1 | 1 | 1
COc1ccc(CCNC(=O)COC(=O)/C=C/c2ccc(OCC#N)c(OC)c2)cc1 | 0.47 | 0.56 | 6 | -1 | 0.9 | 1
CC(C)N1CC=C2C(C#N)=C(N)C(C#N)(C#N)C(c3ccccc3)C2C1 (centres undefined) | -4.2* | -0.12 | 2 | 0 | 0.8 | 0.7
COc1ccc([C@H]2[C@H](C(=O)OC(C)(C)C)N3N=Cc4ccccc4C3C23C(=O)c2ccccc2C3=O)cc1OC (some centres undefined) | . | -0.6 | 9 | 4 | 0.7 | 1.1
CCn1c(SCC(N)=O)nc2sc3c(c2c1=O)CCCC3 | . | 60* | 3 | 0 | 1 | 1
CC1CCC(C(C)C)C(OCC(O)CNC(C)C)C1 (centres undefined) | -2.1 | 0.88 | . | . | . | .
COC(=O)c1sc(-c2ccccc2)cc1NC(=O)c1ccc(F)cc1 | . | 1.5 | 4 | 0 | 0.9 | 0.8
CCOc1ccc2nc(/N=C/c3c(C)[nH]n(-c4ccccc4)c3=O)sc2c1 | 2.6* | 77* | 2 | 0 | 1.2 | 1.3
Cc1[nH]n2c(=O)c3c(nc2c1-c1ccccc1)CCC3 | . | -0.54 | 4 | 0 | 1 | 1
C/C(=N\Nc1cccc(Cl)c1)c1ccc(-n2ccnc2)cc1 | 1.5 | 0.67 | 6 | 0 | 2.6* | 1.8
COc1ccccc1-c1ccc(/C=C2/C=C(C)OC2=O)o1 | -1.1 | 0.19 | -14 | -5 | 2* | 1.6
CCOC(=O)/C(=N\Nc1ccc(Br)cc1)N1CCN(c2ccccc2OC)CC1 | -0.79 | 1.1 | 15 | 0 | 2.4* | 1.8
CC(=O)Nc1ccc(N=Cc2c(O)c(C(=O)Nc3ccccc3)cc3ccccc23)cc1 | . | -0.76 | 103* | 70* | 0.6 | 0.9
COc1cccc2c(=S)c(CCC(C)=O)c(C)[nH]c12 | . | -0.12 | -2 | -1 | 2.1* | 1.6
CCCCNC(=O)CSc1nc2ccsc2c(=O)n1CCCC(=O)NCCc1ccc(S(N)(=O)=O)cc1 | -0.024 | 0.21 | 0 | 0 | 1.1 | 1
COC(=O)CNC(=O)CCCCC(=O)NCC(=O)OC | . | 0.73 | 2 | 1 | 1 | 1.1
CCOc1ccc2nc(/N=C/c3c(C)[nH]n(-c4ccc(C)cc4)c3=O)sc2c1 | 0.26 | 69* | -4 | -1 | 1 | 1
Cc1ccccc1C(=O)Nc1nc(=S)ss1 | . | 11* | 0 | 0 | 0.9 | 0.6
O=C(CC1Sc2ccccc2NC1=O)NCc1ccccc1 (centres undefined) | . | 1.3 | . | . | . | .
COc1ccc2[nH]c3c(=O)n(CCCCCC(=O)NCCC(C)C)c(=S)[nH]c3c2c1 | -0.58 | 0.33 | 5 | 0 | 1.1 | 1.1
CC1(C)CC(=S)Nc2ccccc2S1 | -0.054 | 4.7* | 3 | 1 | 0.8 | 0.6
COc1ccc(N/N=C(/N=Nc2nc(C)cc(=O)[nH]2)c2ccccc2)cc1 | 1.2 | 0.35 | 7 | 3 | 2.3* | 1.8

Assay outcomes (PubChem)
